In brackets after ≈: the same amount, converted by molar mass.
How the values were obtained:
Type in all cases: functional
HeLa = assay: Cytostatic activity against HeLa cells; settings: Homo sapiens, read-out: ED50 (the source's name)
Procedure, shortened: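 HeLa cells at 10⁵ cells/mL in minimal Eagle's medium with 10% fetal calf serum, left 2–3 h at 37 °C in Leighton tubes to attach. Compound added as suspension in sterile saline with 0.05% Tween 80, 10% of final volume. Incubated 72 h at 37 °C. Growth from cell protein by Oyama–Eagle colorimetry; ED50 in μg/mL. 6-Mercaptopurine positive control.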

Mus musculus [1] = assay: Difference in weight on day 5 in mice bearing ECA tumor at 50 mg/kg
Procedure, shortened: (§1)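 Female ICR Swiss mice, 19–22 g, given about 5 × 10⁵ Ehrlich ascites cells ip from a 7-day donor. Starting 24 h later, nine daily ip doses suspended in 0.9% NaCl with 0.05% Tween 80, 0.4 mL. Groups of 7 treated, 30 controls, per NCI protocols 1100/1200. Value is weight difference (g) between test and control animals.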

Mus musculus [2] = assay: Number of survivors on day 5 to that of number(7) of mice at 25 mg/kg ip in mice bearing ECA tumor was determined; settings: route intraperitoneal
Procedure, shortened: (§2)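 Female ICR Swiss mice (19–22 g) given about 5 × 10⁵ Ehrlich ascites carcinoma cells ip from a 7-day donor tumour. Starting 24 h later, nine ip doses at 24-h intervals, suspended in 0.9% NaCl with 0.05% Tween 80, 0.4 mL per injection. Groups of 7 treated and 30 controls. Read-out is survivors on day 5 over mice started.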

Mus musculus [3] = assay: Difference in weight on day 5 in mice bearing ECA tumor at 25 mg/kg; procedure, shortened: as §1
Mus musculus [4] = assay: Percent increase in median survival time of treated mice compared with controls at 12.5 mg/kg
Procedure, shortened: (§3)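 Ehrlich carcinoma ascites in female ICR Swiss mice (19–22 g), about 5 × 10⁵ cells ip, per NCI protocols 1100/1200. From 24 h after implant, nine daily ip doses in saline with 0.05% Tween 80 (0.4 mL). Groups of 7 treated and 30 controls; 5-fluorouracil 20 (mg/kg)/injection as positive control. T/C × 100 taken from median survival time against controls; evaluation on day 30.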

Mus musculus [5] = assay: Number of survivors on day 5 to that of number(7) of mice at 50 mg/kg ip in mice bearing ECA tumor was determined; settings: route intraperitoneal; procedure, shortened: as §2
Mus musculus [6] = assay: Number of cures on day 30 in mice bearing ECA tumor at 12.5 mg/kg
Procedure, shortened: (§4)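 Ehrlich ascites carcinoma, about 5 × 10⁵ cells ip from a 7-day donor, in female ICR Swiss mice of 19–22 g. Nine ip doses at 24-h intervals from 24 h post-implant, in saline with 0.05% Tween 80, 0.4 mL. Groups of 7 treated, 30 controls; NCI protocols 1100/1200. Cures are survivors on day 30. 5-Fluorouracil 20 mg/kg/injection reference.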

Mus musculus [7] = assay: Percent increase in median survival time of treated mice compared with controls at 50 mg/kg; procedure, shortened: as §3
Mus musculus [8] = assay: Difference in weight on day 5 in mice bearing ECA tumor at 12.5 mg/kg; procedure, shortened: as §1
Mus musculus [9] = assay: Number of survivors on day 5 to that of number(7) of mice at 12.5 mg/kg ip in mice bearing ECA tumor was determined; settings: route intraperitoneal; procedure, shortened: as §2
Mus musculus [10] = assay: Number of cures on day 30 in mice bearing ECA tumor at 50 mg/kg; procedure, shortened: as §4
Mus musculus [11] = assay: Number of cures on day 30 in mice bearing ECA tumor at 25 mg/kg; procedure, shortened: as §4
Mus musculus [12] = assay: Percent increase in median survival time of treated mice compared with controls at 25 mg/kg; procedure, shortened: as §3

SMILES: CCOC(=O)c1cc(CCl)[nH]n1
- EC50 (HeLa): > 100 µg/mL

SMILES: NC(=O)c1cc(CCl)[nH]n1
- EC50 (HeLa): > 100 µg/mL

SMILES: CC(=O)OC[C@H]1O[C@@H](n2nc(CCl)cc2C(N)=O)[C@H](OC(C)=O)[C@@H]1OC(C)=O
- EC50 (HeLa): 26 µg/mL (≈ 62.2 µM)

SMILES: CCOC(=O)c1cc(CCl)nn1[C@@H]1O[C@H](COC(C)=O)[C@@H](OC(C)=O)[C@H]1OC(C)=O
- EC50 (HeLa): 32 µg/mL (≈ 71.6 µM)

SMILES: CC(=O)OC[C@H]1O[C@@H](n2nc(C(N)=O)cc2CCl)[C@H](OC(C)=O)[C@@H]1OC(C)=O
- EC50 (HeLa): 12 µg/mL (≈ 28.7 µM)

SMILES: CC(=O)OC[C@H]1O[C@@H](n2nc(C(N)=O)cc2CI)[C@H](OC(C)=O)[C@@H]1OC(C)=O
- Weight difference (Mus musculus [1]): -0.5
- Survivors (Mus musculus [2]): 7
- Weight difference (Mus musculus [3]): -0.25
- T/C (Mus musculus [4]): 121%
- Survivors (Mus musculus [5]): 7
- Cures (Mus musculus [6]): 2
- EC50 (HeLa): 2 µg/mL (≈ 3.93 µM)
- T/C (Mus musculus [7]): 100%
- Weight difference (Mus musculus [8]): 0.3
- Survivors (Mus musculus [9]): 7
- Cures (Mus musculus [10]): 1
- Cures (Mus musculus [11]): 4
- T/C (Mus musculus [12]): 141%

SMILES: CCOC(=O)c1cc(CI)nn1[C@@H]1O[C@H](COC(C)=O)[C@@H](OC(C)=O)[C@H]1OC(C)=O
- EC50 (HeLa): 5.5 µg/mL (≈ 10.2 µM)

SMILES: CC(=O)OC[C@H]1O[C@@H](n2nc(CI)cc2C(N)=O)[C@H](OC(C)=O)[C@@H]1OC(C)=O
- Weight difference (Mus musculus [1]): -0.6
- Survivors (Mus musculus [2]): 7
- Weight difference (Mus musculus [3]): -0.4
- T/C (Mus musculus [4]): 131%
- Survivors (Mus musculus [5]): 7
- Cures (Mus musculus [6]): 2
- EC50 (HeLa): 1.5 µg/mL (≈ 2.95 µM)
- T/C % (Mus musculus [7]): 63%
- Weight difference (Mus musculus [8]): -0.6
- Survivors (Mus musculus [9]): 7
- Cures (Mus musculus [11]): 4
- T/C (Mus musculus [12]): 158%

SMILES: CCOC(=O)c1cc(CCl)nn1C1O[C@@H](COC(C)=O)[C@H](OC(C)=O)[C@@H](OC(C)=O)[C@@H]1OC(C)=O (some centres not stated)
- EC50 (HeLa): 40 µg/mL (≈ 77.1 µM)

SMILES: CCOC(=O)c1cc(CI)[nH]n1
- EC50 (HeLa): > 100 µg/mL

SMILES: CC(=O)OC[C@@H]1OC(n2nc(CCl)cc2C(N)=O)[C@@H](OC(C)=O)[C@H](OC(C)=O)[C@H]1OC(C)=O (some centres not stated)
- EC50 (HeLa): 18 µg/mL (≈ 36.7 µM)

SMILES: NC(=O)c1cc(CI)[nH]n1
- EC50 (HeLa): > 100 µg/mL

SMILES: CC(=O)OC[C@H]1OC(n2nc(CCl)cc2C(N)=O)[C@H](OC(C)=O)[C@@H](OC(C)=O)[C@@H]1OC(C)=O (some centres not stated)
- EC50 (HeLa): 12 µg/mL (≈ 24.5 µM)

SMILES: CCOC(=O)c1cc(CCl)nn1C1O[C@H](COC(C)=O)[C@@H](OC(C)=O)[C@H](OC(C)=O)[C@H]1OC(C)=O (some centres not stated)
- EC50 (HeLa): > 100 µg/mL

SMILES: CCOC(=O)c1cc(CI)nn1C1O[C@@H](COC(C)=O)[C@H](OC(C)=O)[C@@H](OC(C)=O)[C@@H]1OC(C)=O (some centres not stated)
- EC50 (HeLa): 2.5 µg/mL (≈ 4.1 µM)

SMILES: CC(=O)OC[C@@H]1OC(n2nc(CI)cc2C(N)=O)[C@@H](OC(C)=O)[C@H](OC(C)=O)[C@H]1OC(C)=O (some centres not stated)
- Weight difference (Mus musculus [1]): -0.3
- Survivors (Mus musculus [2]): 7
- Weight difference (Mus musculus [3]): -0.1
- Survivors (Mus musculus [5]): 7
- EC50 (HeLa): 2 µg/mL (≈ 3.44 µM)
- T/C (Mus musculus [7]): 176%
- Cures (Mus musculus [10]): 4
- Cures (Mus musculus [11]): 1
- T/C (Mus musculus [12]): 105%
